Screening results from PubChem BioAssay.
Compounds with a hit are over-represented: about 4.1% of the library has one in this group of screens.
KCNQ1 block: inhibitors of human KCNQ1 potassium channel; CHO-K1 KCNQ1, FluxOR thallium flux fluorescence; active compounds read high; B-score at 10 µM; 310,000 compounds, 1.3% hits; AID 2642;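 active means compounds whose thallium flux B-score, printed positive for inhibition, exceeds three library SD while starting fluorescence stays within three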;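 further: channel opened by potassium depolarization with thallium stimulus after 20 min compound exposure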
Cl transport mod: KCC2 (human) Cl- transport modulation; Q9H2X9; KCC2 cells, thallium flux FluoZin-2 fluorescence; B-score of Tl+ flux slope (higher = more flux/activation; lower = inhibition) at 10 µM; 190,000 compounds, 2.2% hits;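 active means thallium flux slope and its plate-corrected score both differing from the plate sample mean at a set confidence after two filtering rounds, in either direction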;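 further: slope of fluorescence scaled to starting intensity during 10 to 20 s after thallium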
KCNK3 inh: human KCNK3 channel inhibition, primary screen; O14649; CHO-KCNK3 thallium flux, FluxOR fluorescence; active compounds read low; B-score at 10 µM; 340,000 compounds, 0.84% hits; AID 602410;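 active means B-score under library mean minus 4 SD, starting fluorescence ratio at most library mean plus 5 SD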;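 further: more negative B-score means stronger inhibition of thallium flux through KCNK3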
hERG rescue: hERG (human) protection from proarrhythmic block | Q12809 | CHO-hERG, FluxOR thallium flux, dofetilide IC70 present | activation (rescue from dofetilide block), less the hit threshold, % at 10 µM | 310,000 compounds, 0.51% hits;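 active means activation above the mean of controls blocked by dofetilide plus 5 SD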;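 further: thallium influx through hERG after potassium depolarization seen as dye fluorescence rise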
Target sequence (Q12809 whole entry, looked up): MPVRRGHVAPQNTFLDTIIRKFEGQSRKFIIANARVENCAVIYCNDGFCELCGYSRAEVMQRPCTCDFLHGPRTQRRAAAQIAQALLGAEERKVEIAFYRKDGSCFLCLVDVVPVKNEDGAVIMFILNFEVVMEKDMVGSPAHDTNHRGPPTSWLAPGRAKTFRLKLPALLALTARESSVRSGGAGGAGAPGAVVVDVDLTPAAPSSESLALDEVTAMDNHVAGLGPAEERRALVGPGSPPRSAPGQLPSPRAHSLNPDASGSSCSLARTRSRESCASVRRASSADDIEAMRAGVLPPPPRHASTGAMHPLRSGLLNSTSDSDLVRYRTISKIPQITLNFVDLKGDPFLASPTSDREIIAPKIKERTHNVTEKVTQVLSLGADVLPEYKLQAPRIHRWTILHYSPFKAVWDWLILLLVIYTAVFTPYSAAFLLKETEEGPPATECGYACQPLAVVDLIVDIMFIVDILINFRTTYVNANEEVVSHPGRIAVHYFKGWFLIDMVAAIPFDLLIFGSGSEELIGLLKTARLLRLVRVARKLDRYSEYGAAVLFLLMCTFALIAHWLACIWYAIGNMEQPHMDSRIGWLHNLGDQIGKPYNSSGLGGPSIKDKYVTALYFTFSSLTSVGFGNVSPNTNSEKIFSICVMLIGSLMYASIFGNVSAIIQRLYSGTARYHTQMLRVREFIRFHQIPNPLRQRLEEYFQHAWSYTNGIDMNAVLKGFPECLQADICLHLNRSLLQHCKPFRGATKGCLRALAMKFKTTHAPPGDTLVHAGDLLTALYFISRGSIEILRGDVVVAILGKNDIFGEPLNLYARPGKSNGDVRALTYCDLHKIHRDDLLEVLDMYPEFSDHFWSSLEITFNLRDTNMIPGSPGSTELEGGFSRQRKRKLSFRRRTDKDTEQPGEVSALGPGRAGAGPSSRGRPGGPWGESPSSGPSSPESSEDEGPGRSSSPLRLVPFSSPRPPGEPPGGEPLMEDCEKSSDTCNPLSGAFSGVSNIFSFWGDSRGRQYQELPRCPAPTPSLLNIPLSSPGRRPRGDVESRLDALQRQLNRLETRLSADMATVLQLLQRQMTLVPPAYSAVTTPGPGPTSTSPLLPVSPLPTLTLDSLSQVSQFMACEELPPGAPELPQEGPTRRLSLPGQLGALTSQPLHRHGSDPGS
KCNK9 block: inhibitors of human KCNK9 two-pore domain potassium channel | Q9NPC2 | B-score at 10 µM | HEK293 KCNK9, FluxOR thallium flux fluorescence; active compounds read low | 310,000 compounds, 1.2% hits;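 active means ratio B-score over 3 SD below the library mean, with starting fluorescence within 5 SD of its mean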;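 further: negative B-score means less thallium flux so channel inhibition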
KCNQ1 pot: potentiates or activates the human KCNQ1 potassium channel | P51787 | CHO-K1 KCNQ1, thallium flux FluxOR fluorescence; active compounds read high | B-score at 10 µM | 310,000 compounds, 0.35% hits | AID 2648;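 active means fluorescence ratio B-score, a plate-corrected score, at least three library SD, with initial intensity B-score within 5 SD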
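Assay system: stable KCNQ1 CHO-K1 line; medium: assay buffer, equal DMSO in all wells; timing: 90 min dye loading and 20 min compound exposure, both at room temperature; technique: kinetic FluxOR thallium fluorescence, 10-s 1-Hz baseline, 110-s post-stimulus read; read-out basis: B score of baseline-normalized fluorescence ratio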
Large screens that a line does not name were inactive.

COCCCN1C(=O)C2C(C(=O)Nc3cccc(Cl)c3)C3C=CC2(O3)C1C(=O)NC1CCCCC1 (centres undefined)	none (no result: Cl transport mod)
O=C(Nc1ccccc1N1CCN(C(=O)c2ccc(Cl)cc2)CC1)c1ccc([N+](=O)[O-])o1	KCNK3 inh -11 (no result: Cl transport mod)
COc1ccc(NC(=O)N(C)C[C@@H]2Oc3ccc(NC(=O)NC(C)C)cc3CC(=O)N([C@H](C)CO)C[C@@H]2C)cc1	none (no result: KCNQ1 block, Cl transport mod, hERG rescue, KCNK9 block, KCNQ1 pot)
Cc1cc(C)c(S(=O)(=O)NCC(c2ccco2)N2CCc3ccccc3C2)c(C)c1 (centres undefined)	KCNK9 block -6.83 (no result: Cl transport mod)
COc1ccc(Nc2ncnc3ccccc23)c(OC)c1	none
O=C(O)CNC(=O)c1ccc(Sc2ccccc2)c([N+](=O)[O-])c1	none
Cc1cc(C)c(NC(=O)Cn2cc3c(n2)CCCC3)c(C)c1	none
O=C(NC1CCN(Cc2ccccc2)CC1)c1cccc(S(=O)(=O)Nc2ccc(F)cc2)c1	none (no result: KCNQ1 block, Cl transport mod, hERG rescue, KCNK9 block, KCNQ1 pot)
CCC(=O)Nc1ccc(C(=O)CSc2nc3ccccc3cc2CC)cc1	KCNK9 block -7.2 (no result: Cl transport mod)
Cc1ccc(S(=O)(=O)Nc2cccc3ncccc23)cc1	none
Cc1cc(-c2n[nH]c(=S)n2/N=C/c2ccc(Br)s2)n[nH]1	Cl transport mod 10
CCCCC(=O)Nc1nn(CC)c2nc3c(C)cccc3cc12	none (no result: Cl transport mod)
CNC[C@H](O)c1cccc(O)c1	none
COc1ccc(-c2cn3cc(C(=O)NN)ccc3n2)cc1	hERG rescue 5.2
CC(=O)NC1CCCc2c1cnn2-c1ccc(C(C)(C)C)cc1 (centres undefined)	none (no result: Cl transport mod)
CCC(=O)OC1(C(C)=O)CCC2C3CCC4=CC(=O)CCC4(C)C3CCC21C (centres undefined)	none (no result: KCNQ1 block, Cl transport mod, hERG rescue, KCNK9 block, KCNQ1 pot)
COc1cccc(-c2cc(C(F)(F)F)nc(N3CCC(C)CC3)n2)c1	hERG rescue 5.1 (no result: Cl transport mod)
CCc1ccccc1NC1c2ccccc2C(=O)N1Cc1ccco1 (centres undefined)	none
CCOc1ccc(CN(C)C(=O)c2ccc(NC(=O)CC3SC(N4CCCC4)=NC3=O)cc2)cc1 (centres undefined)	none (no result: Cl transport mod)
CCN1CCN(CCCNC(=O)c2ccc(/C=C3/Sc4ccccc4N(Cc4ccccc4F)C3=O)cc2)CC1	KCNQ1 block 7, KCNK9 block -6.7
CCc1nnc(NC(=O)c2cccc(S(=O)(=O)N3CC(c4ccccc4)CC3=O)c2)s1 (centres undefined)	none
COCCNC(=O)C(C)OC(=O)c1cc2sccc2n1C (centres undefined)	hERG rescue 5.7
O=C(NC12CC3CC(CC(C3)C1)C2)N1CCN(C2CCCCC2)CC1	none
Cc1ccccc1OCc1nc2ccccc2c(=O)n1/N=C/c1ccco1	KCNK9 block -6.9
COc1cccc(C(=O)N/N=C/C(Br)=C/c2ccccc2)c1	KCNK9 block -8.06
O=C1OC(c2cccs2)=N/C1=C\c1ccc(-c2cccc(Cl)c2)o1	none (no result: Cl transport mod)
Cc1cccc2sc(NC(=O)c3ccc(OCC4CCCO4)cc3)nc12 (centres undefined)	hERG rescue 6.5
CCc1nc(N2CCCC(C)C2)c2oc3ccccc3c2n1 (centres undefined)	KCNK9 block -7.42
CCOc1ccc2[nH]c(C(=O)N/N=C/c3ccccc3OC)cc2c1	KCNK9 block -7.9 (no result: Cl transport mod)
COC(=O)CNc1nc(Cl)nc(Nc2ccc(C)cc2)n1	hERG rescue 6.7
CNC(=O)C1CC(=O)N(CCc2ccc(OC)c(OC)c2)C(=Nc2ccc(F)cc2)S1 (centres undefined)	none
O=c1c2cc(Br)ccc2nc(-c2cccc(C(F)(F)F)c2)n1O	Cl transport mod 24, hERG rescue 73, KCNQ1 pot 99
NC(=O)c1ccc(NC(=O)Cc2ccc(S(=O)(=O)N3CCCCC3)cc2)cc1	none (no result: KCNQ1 block, Cl transport mod, hERG rescue, KCNK9 block, KCNQ1 pot)
Cc1ccc(NC(=O)c2cc(S(=O)(=O)N3CCC4(CC3)OCCO4)ccc2F)cc1	none (no result: Cl transport mod)
COC(=O)c1[nH]c2ccc(Br)cc2c1NC(=O)CN1CCCc2ccccc21	KCNQ1 block 6
Cc1cccc(NC(=S)NNC(=O)c2csc3c2CCCC3)c1	Cl transport mod 21
CCc1ccc(NC2=CC(=O)CC(c3ccco3)C2)cc1 (centres undefined)	KCNK9 block -7.01
C/C(=N\NC(=O)c1cc2ccccc2cc1O)c1cc2ccccc2o1	hERG rescue 55, KCNQ1 pot 138 (no result: Cl transport mod)
S=C(NCc1ccccc1)Nc1ccc2ccccc2c1	none (no result: Cl transport mod)
O=C(CN1C(=O)C2CC=CCC2C1=O)Nc1nc(-c2ccc(F)c(F)c2)cs1 (centres undefined)	none (no result: KCNQ1 block, Cl transport mod, hERG rescue, KCNK9 block, KCNQ1 pot)
COc1ccc(C(=O)CC(=O)C(=O)Nc2ccc(Cl)cc2)cc1	hERG rescue 13 (no result: Cl transport mod)
CCOC(=O)C1=CNS(=O)(=O)NC1c1ccccc1 (centres undefined)	none (no result: KCNQ1 block, Cl transport mod, hERG rescue, KCNK9 block, KCNQ1 pot)
CC(=O)Nc1ccc(NC2=C(Cl)C(=O)c3ccccc3C2=O)cc1	KCNQ1 block 12 (no result: KCNK3 inh)
O=C(CN1CCOCC1)NNc1nc(-c2ccccc2)c2cc(Br)ccc2n1	KCNQ1 block 7
CCc1cc(C(=O)Nc2nc(-c3ccccn3)cs2)sc1C	KCNK3 inh -9.2 (no result: KCNQ1 block, Cl transport mod, hERG rescue, KCNK9 block, KCNQ1 pot)
C[n+]1ccn(CC(=O)c2cc(C(C)(C)C)c(O)c(C(C)(C)C)c2)c1	none (no result: Cl transport mod)
O=C(COc1ccc2ccccc2c1CN1CCOCC1)N1CCc2ccccc21	Cl transport mod -7.9
Cc1ccc(S(=O)(=O)N(CC(=O)c2ccc(Cl)cc2)C(=O)N2CCN(C)CC2)cc1	none (no result: Cl transport mod)
CNC(=S)/N=C/NOCc1ccc(Cl)cc1Cl	KCNQ1 block 8
C[C@H](CO)N1C[C@H](C)[C@@H](CN(C)C(=O)Nc2ccc3c(c2)OCO3)Oc2c(NC(=O)c3ccncc3)cccc2C1=O	none (no result: KCNQ1 block, Cl transport mod, hERG rescue, KCNK9 block, KCNQ1 pot)
CC1CCC2(CC1)NC(=O)N(CC(=O)Nc1ccc(F)cc1)C2=O (centres undefined)	none (no result: KCNQ1 block, Cl transport mod, hERG rescue, KCNK9 block, KCNQ1 pot)
O=C(CCCOc1ccccc1)N1CCCc2ccccc21	none
O=C(O)c1ccc(Cl)cc1Nc1nc2cc(Cl)ccc2o1	hERG rescue 5.6 (no result: Cl transport mod)
Cc1ccc(C)c2[nH]c(=O)c(CN(Cc3ccco3)S(=O)(=O)c3ccc4c(c3)OCCO4)cc12	KCNQ1 block 6
COc1cccc(C(=O)Nc2ccccc2)c1	hERG rescue 5.4
CC1CCCC(C)N1C(=O)CSc1nnc(-c2c[nH]c3ccccc23)o1 (centres undefined)	none (no result: Cl transport mod)
CCC(NC(=O)c1[nH]c(C)c(C(C)=O)c1C)c1ccc(Br)cc1 (centres undefined)	KCNQ1 block 6 (no result: Cl transport mod)
COC(=O)c1ccccc1S(=O)(=O)N1CCC(C(=O)NCc2ccco2)CC1	none (no result: KCNQ1 block, Cl transport mod, hERG rescue, KCNK9 block, KCNQ1 pot)
CCOc1ccc(NC(=O)CN(c2ccc([N+](=O)[O-])cc2)S(=O)(=O)c2ccccc2)cc1	KCNQ1 block 6
COc1ccc(-c2nnc(CSc3nc4ccccc4c(=O)n3CC(C)C)o2)cc1OC	KCNK3 inh -9.5 (no result: Cl transport mod)
COc1cc(Cl)c(C)cc1NC(=O)CSc1sc2c(O)cc(=O)[nH]c2c1C#N	hERG rescue 4.7 (no result: Cl transport mod)
COc1cc(/C=C2\SC(=O)N(c3ccccc3Cl)C2=O)cc([N+](=O)[O-])c1O	KCNQ1 block 10
Cc1cc(C)nc(SSc2nc(C)cc(C)n2)n1	hERG rescue 5.6 (no result: Cl transport mod)
O=Cc1s/c(=N\S(=O)(=O)c2ccccc2)n(CCCCl)c1Cl	hERG rescue 7.4
